According to ChEMBL document CHEMBL1667815, “Pharmacophore models based studies on the affinity and selectivity toward 5-HT1A with reference to α1-adrenergic receptors among arylpiperazine derivatives of phenytoin” (Bioorg Med Chem, 2011):

Tests used:
[1] = molecular target: T1, 5-hydroxytryptamine receptor 1A (Rattus norvegicus) (UniProt P19327); experiment: Displacement of [3H]-8-OH-DPAT from 5-HT1A receptor in rat hippocampal membranes by liquid scintillation counting; assay type: cell membranes; conditions: Hippocampus, Membrane
T1 sequence (whole entry): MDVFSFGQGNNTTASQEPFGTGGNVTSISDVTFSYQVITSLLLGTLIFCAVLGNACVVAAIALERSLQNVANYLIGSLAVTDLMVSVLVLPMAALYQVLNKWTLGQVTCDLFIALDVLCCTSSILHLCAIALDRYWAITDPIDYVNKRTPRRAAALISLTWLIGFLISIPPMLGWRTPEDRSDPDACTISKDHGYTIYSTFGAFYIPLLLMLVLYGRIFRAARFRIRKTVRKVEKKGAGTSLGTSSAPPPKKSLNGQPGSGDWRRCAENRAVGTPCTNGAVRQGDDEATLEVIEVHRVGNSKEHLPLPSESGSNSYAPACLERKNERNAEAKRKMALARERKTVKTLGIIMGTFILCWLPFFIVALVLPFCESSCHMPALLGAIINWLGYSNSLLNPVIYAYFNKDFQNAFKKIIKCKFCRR
Summary of the method: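 Native 5-HT1A sites in rat hippocampal membranes, labelled with [3H]-8-OH-DPAT (170.2 Ci/mmol). Each compound was tested at two concentrations (0.1 and 1), each in triplicate. Bound radioactivity was counted by liquid scintillation. Ks values were estimated from three independent binding experiments and reproduced within 20%.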

Rattus norvegicus = species: Rattus norvegicus; experiment: Selectivity ratio of Ki for alpha1-adrenergic receptor in rat cerebral cortex membranes to Ki for 5-HT1A receptor in rat hippocampal membranes; assay type: cell membranes; conditions: Membrane
[2] = molecular target: T2, Adrenergic receptor alpha-1 (Rattus norvegicus, UniProt P15823+P23944+P43140); experiment: Displacement of [3H]-prazosin from alpha1-adrenergic receptor in rat cerebral cortex membranes after 30 mins by scintillation counting; assay type: cell membranes, Membrane
T2 sequence (P15823 whole entry): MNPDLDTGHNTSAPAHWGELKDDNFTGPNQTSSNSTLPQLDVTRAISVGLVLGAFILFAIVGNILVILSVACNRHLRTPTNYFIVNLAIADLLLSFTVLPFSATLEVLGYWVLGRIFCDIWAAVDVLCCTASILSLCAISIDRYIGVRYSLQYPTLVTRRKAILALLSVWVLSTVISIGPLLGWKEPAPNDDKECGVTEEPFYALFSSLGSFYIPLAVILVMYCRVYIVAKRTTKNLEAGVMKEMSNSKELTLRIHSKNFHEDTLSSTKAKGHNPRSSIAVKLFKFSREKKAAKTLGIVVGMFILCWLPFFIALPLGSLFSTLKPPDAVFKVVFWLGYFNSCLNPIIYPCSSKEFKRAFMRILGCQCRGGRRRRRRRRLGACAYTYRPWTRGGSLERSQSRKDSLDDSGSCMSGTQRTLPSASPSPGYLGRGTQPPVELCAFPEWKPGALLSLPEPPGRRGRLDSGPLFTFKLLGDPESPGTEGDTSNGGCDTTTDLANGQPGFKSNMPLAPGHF
T2 sequence (P23944 whole entry): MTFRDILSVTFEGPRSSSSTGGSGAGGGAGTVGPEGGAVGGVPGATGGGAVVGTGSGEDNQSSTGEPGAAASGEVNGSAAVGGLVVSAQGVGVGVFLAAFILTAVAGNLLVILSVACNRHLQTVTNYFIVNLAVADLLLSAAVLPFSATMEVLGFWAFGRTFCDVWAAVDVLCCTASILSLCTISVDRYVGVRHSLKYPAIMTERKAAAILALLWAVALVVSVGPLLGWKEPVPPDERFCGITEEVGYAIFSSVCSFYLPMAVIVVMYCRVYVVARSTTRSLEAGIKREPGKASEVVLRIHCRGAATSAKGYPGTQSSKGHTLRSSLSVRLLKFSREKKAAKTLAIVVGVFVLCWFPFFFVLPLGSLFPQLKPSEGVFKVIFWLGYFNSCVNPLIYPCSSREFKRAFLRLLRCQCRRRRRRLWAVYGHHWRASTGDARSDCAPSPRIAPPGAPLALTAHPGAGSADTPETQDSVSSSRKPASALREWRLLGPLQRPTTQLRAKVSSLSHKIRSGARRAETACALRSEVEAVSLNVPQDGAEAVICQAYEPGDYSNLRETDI
T2 sequence (P43140 whole entry): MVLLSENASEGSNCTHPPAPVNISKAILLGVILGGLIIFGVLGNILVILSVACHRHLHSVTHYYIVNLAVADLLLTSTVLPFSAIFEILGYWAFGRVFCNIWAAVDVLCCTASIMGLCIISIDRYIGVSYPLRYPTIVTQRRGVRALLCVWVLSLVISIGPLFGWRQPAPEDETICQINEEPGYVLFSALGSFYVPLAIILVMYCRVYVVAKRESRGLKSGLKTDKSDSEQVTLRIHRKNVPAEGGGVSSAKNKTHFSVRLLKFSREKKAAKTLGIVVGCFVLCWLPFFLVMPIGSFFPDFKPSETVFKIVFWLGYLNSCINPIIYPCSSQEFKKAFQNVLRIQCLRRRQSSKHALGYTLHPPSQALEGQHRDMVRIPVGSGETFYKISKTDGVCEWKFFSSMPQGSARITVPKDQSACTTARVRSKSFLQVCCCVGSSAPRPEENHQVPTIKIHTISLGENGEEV

[3] = molecular target: Adrenergic receptor alpha-1 (Rattus norvegicus) (UniProt P15823+P23944+P43140); conditions: Wistar, Thoracic aorta

COc1ccccc1N1CCN(CC(O)CN2C(=O)NC(=O)C2(c2ccccc2)c2ccccc2)CC1 (racemic)
Ks [1]: 95 nM

COC(=O)C(C)N1C(=O)N(CC(O)CN2CCN(c3ccccc3OC)CC2)C(c2ccccc2)(c2ccccc2)C1=O (racemic)
Ks [1]: 104 nM | Ratio (Rattus norvegicus): 1

CCOc1ccccc1N1CCN(CC(O)CN2C(=O)N(C(C)C(=O)OC)C(=O)C2(c2ccccc2)c2ccccc2)CC1 (racemic)
Ks [1]: 28 nM

COc1ccccc1N1CCN(CC(O)CN2C(=O)N(CC(=O)O)C(=O)C2(c2ccccc2)c2ccccc2)CC1.Cl (racemic)
Ks [1]: 575 nM | Ki [2]: 4.8 µM | Ratio (Rattus norvegicus): 8.35

COC(=O)CN1C(=O)N(CC(O)CN2CCN(c3ccccc3OC)CC2)C(c2ccccc2)(c2ccccc2)C1=O (racemic)
Ks [1]: 86 nM | Ratio (Rattus norvegicus): 2.29

CCN1C(=O)N(CC(O)CN2CCN(c3ccccc3)CC2)C(c2ccccc2)(c2ccccc2)C1=O (racemic)
Ks [1]: 610 nM

CCOC(=O)CN1C(=O)N(CC(O)CN2CCN(c3ccccc3OC)CC2)C(c2ccccc2)(c2ccccc2)C1=O (racemic)
Ks [1]: 88 nM

CCOc1ccccc1N1CCN(CC(CN2C(=O)N(C)C(=O)C2(c2ccccc2)c2ccccc2)OC(C)=O)CC1 (racemic)
Ks [1]: 38 nM

O=C1NC(=O)C(c2ccccc2)(c2ccccc2)N1CC(O)CN1CCN(c2ccccc2)CC1 (racemic)
Ks [1]: 573 nM

CCOC(=O)C(C)N1C(=O)N(CC(O)CN2CCN(c3ccccc3OC)CC2)C(c2ccccc2)(c2ccccc2)C1=O (racemic)
Ks [1]: 30 nM | Ratio (Rattus norvegicus): 4.52

CCOc1ccccc1N1CCN(CC(O)CN2C(=O)N(CC(=O)OC)C(=O)C2(c2ccccc2)c2ccccc2)CC1 (racemic)
Ks [1]: 37 nM

CCOc1ccccc1N1CCN(CC(O)CN2C(=O)N(C)C(=O)C2(c2ccccc2)c2ccccc2)CC1 (racemic)
Ks [1]: 7 nM | Ratio (Rattus norvegicus): 17.4

COc1ccccc1N1CCN(CC(O)CN2C(=O)N(C)C(=O)C2(c2ccccc2)c2ccccc2)CC1 (racemic)
Ks [1]: 22 nM

CCOc1ccccc1N1CCN(CC(O)CN2C(=O)NC(=O)C2(c2ccccc2)c2ccccc2)CC1 (racemic)
Ks [1]: 83 nM | pKb [3]: 7.44
